In ChEMBL document CHEMBL1649165, “Activity profile in vitro of micafungin against Spanish clinical isolates of common and emerging species of yeasts and molds” (2009):
≈ marks a conversion by molar mass, not a printed value.

Columns and labels:
Assay type in all cases: functional
Candida albicans = assay: Antimicrobial activity against Candida albicans by broth microdilution method
Procedure, shortened: (§1)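 Clinical isolates from human patients, tested by broth microdilution using the AFST-EUCAST reference procedure for fermentative yeasts. The MIC was read per that reference method.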

Nakaseomyces glabratus = assay: Antimicrobial activity against Candida glabrata by broth microdilution method; procedure, shortened: as §1
Pichia kudriavzevii = assay: Antimicrobial activity against Candida krusei by broth microdilution method; procedure, shortened: as §1
Clavispora lusitaniae = assay: Antimicrobial activity against Candida lusitaniae by broth microdilution method; procedure, shortened: as §1
Diutina rugosa = assay: Antimicrobial activity against Candida rugosa by broth microdilution method; procedure, shortened: as §1
Wickerhamomyces anomalus = assay: Antimicrobial activity against Candida pelliculosa by broth microdilution method; conditions: Hansenula anomala; procedure, shortened: as §1
Pichia norvegensis = assay: Antimicrobial activity against Candida norvegensis by broth microdilution method; procedure, shortened: as §1
[Candida] inconspicua = Antimicrobial activity against Candida inconspicua by broth microdilution method; conditions: Pichia inconspicua; procedure, shortened: as §1
Candida metapsilosis = assay: Antimicrobial activity against Candida metapsilosis by broth microdilution method; conditions: Lodderomyces metapsilosis; procedure, shortened: as §1
Candida orthopsilosis = assay: Antimicrobial activity against Candida orthopsilosis by broth microdilution method; conditions: Lodderomyces orthopsilosis; procedure, shortened: as §1
Magnusiomyces capitatus = assay: Antimicrobial activity against Dipodascus capitatus by broth microdilution method
Geotrichum candidum = assay: Antimicrobial activity against Galactomyces geotrichum by broth microdilution method
Trichosporon asahii = assay: Antimicrobial activity against Trichosporon asahii by broth microdilution method
Procedure, shortened: (§2)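 Nonfermentative yeast clinical isolates (Rhodotorula, Trichosporon) tested by broth microdilution. The EUCAST yeast recommendations were followed strictly, with one minor modification to improve growth. MIC was read as the endpoint.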

Rhodotorula mucilaginosa = assay: Antimicrobial activity against Rhodotorula mucilaginosa by broth microdilution method; procedure, shortened: as §2
Trichosporon inkin = assay: Antimicrobial activity against Trichosporon inkin by broth microdilution method; procedure, shortened: as §2
Trichosporon ovoides = assay: Antimicrobial activity against Trichosporon ovoides by broth microdilution method; procedure, shortened: as §2
Trichosporon jirovecii = assay: Antimicrobial activity against Trichosporon jirovecii by broth microdilution method; conditions: Cutaneotrichosporon jirovecii; procedure, shortened: as §2
Ustilago = assay: Antimicrobial activity against Ustilago spp by broth microdilution method
Rhodotorula glutinis = assay: Antimicrobial activity against Rhodotorula glutinis by broth microdilution method; procedure, shortened: as §2
Trichosporon = assay: Antimicrobial activity against Trichosporon spp. by broth microdilution method; procedure, shortened: as §2
Aspergillus fumigatus = assay: Antimicrobial activity against Aspergillus fumigatus by broth microdilution method
Procedure, shortened: (§3)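 Clinical mould isolates, tested by broth microdilution using the AFST-EUCAST reference method for filamentous fungi. For echinocandins, the endpoint was the minimum effective concentration: the lowest drug concentration giving aberrant hyphal growth, read with an inverted microscope.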

Aspergillus terreus = assay: Antimicrobial activity against Aspergillus terreus by broth microdilution method; procedure, shortened: as §3
Aspergillus flavus = assay: Antimicrobial activity against Aspergillus flavus by broth microdilution method; procedure, shortened: as §3
Aspergillus nidulans = assay: Antimicrobial activity against Aspergillus nidulans by broth microdilution method; procedure, shortened: as §3
Aspergillus versicolor = assay: Antimicrobial activity against Aspergillus versicolor by broth microdilution method; procedure, shortened: as §3
Aspergillus ochraceus = assay: Antimicrobial activity against Aspergillus ochraceus by broth microdilution method; procedure, shortened: as §3
Aspergillus glaucus = assay: Antimicrobial activity against Aspergillus glaucus by broth microdilution method; procedure, shortened: as §3
Fusarium solani = assay: Antimicrobial activity against Fusarium solani by broth microdilution method
Procedure, shortened: (§4)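 Filamentous fungus clinical isolates tested by the AFST-EUCAST reference broth microdilution method for moulds. For echinocandins, the endpoint was the minimum effective concentration: the lowest drug concentration giving aberrant hyphal growth, read with an inverted microscope.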

Paecilomyces variotii = assay: Antimicrobial activity against Paecilomyces variotii by broth microdilution method; procedure, shortened: as §4
[1] = test system: Scopulariopsis brevicaulis; assay: Antimicrobial activity against Scopulariopsis brevicaulis by broth microdilution method; procedure, shortened: as §4
Phialemonium curvatum = assay: Antimicrobial activity against Phialemonium curvatum by broth microdilution method; conditions: Thyridium curvatum; procedure, shortened: as §4
Fusarium equiseti = assay: Antimicrobial activity against Fusarium equiseti by broth microdilution method; procedure, shortened: as §3
Coprinellus domesticus = assay: Antimicrobial activity against Hormographiella verticillata by broth microdilution method; procedure, shortened: as §4
Scedosporium apiospermum = assay: Antimicrobial activity against Scedosporium apiospermum by broth microdilution method; procedure, shortened: as §4
Lomentospora prolificans = assay: Antimicrobial activity against Scedosporium prolificans by broth microdilution method; procedure, shortened: as §4
Alternaria alternata = assay: Antimicrobial activity against Alternaria alternata by broth microdilution method; procedure, shortened: as §3
[2] = test system: Cladophialophora bantiana; assay: Antimicrobial activity against Cladophialophora bantiana by broth microdilution method; procedure, shortened: as §3
Lecythophora hoffmannii = assay: Antimicrobial activity against Lecythophora hoffmannii by broth microdilution method; conditions: Coniochaeta hoffmannii; procedure, shortened: as §4
Rhizopus arrhizus = assay: Antimicrobial activity against Rhizopus oryzae by broth microdilution method; procedure, shortened: as §4
Mucor = assay: Antimicrobial activity against Mucor spp.by broth microdilution method; procedure, shortened: as §4
[3] = test system: Cunninghamella bertholletiae; assay: Antimicrobial activity against Cunninghamella bertholletiae by broth microdilution method; procedure, shortened: as §3

Work on CC[C@@H]([C@H](C)O)n1ncn(-c2ccc(N3CCN(c4ccc(OC[C@@H]5CO[C@@](Cn6cncn6)(c6ccc(F)cc6F)C5)cc4)CC3)cc2)c1=O [POSACONAZOLE] yielded an MIC50 (Candida albicans) of 0.02 µg/mL (≈ 0.0285 µM), an MIC90 (Candida albicans) of 0.02 µg/mL (≈ 0.0285 µM) and an MIC50 (Nakaseomyces glabratus) of 0.25 µg/mL (≈ 0.357 µM). For the same compound, the MIC90 (Nakaseomyces glabratus) was 1 µg/mL (≈ 1.43 µM), the MIC50 (Pichia kudriavzevii) was 0.12 µg/mL (≈ 0.171 µM) and the MIC90 (Pichia kudriavzevii) was 0.25 µg/mL (≈ 0.357 µM). It also gave an MIC50 (Clavispora lusitaniae) of 0.02 µg/mL (≈ 0.0285 µM), an MIC90 (Clavispora lusitaniae) of 0.02 µg/mL (≈ 0.0285 µM) and an MIC50 (Diutina rugosa) of 0.03 µg/mL (≈ 0.0428 µM). For the same compound, the MIC90 (Diutina rugosa) was > 8 µg/mL, the MIC50 (Wickerhamomyces anomalus) was 0.03 µg/mL (≈ 0.0428 µM) and the MIC90 (Wickerhamomyces anomalus) was > 8 µg/mL. For the same compound, the MIC50 (Pichia norvegensis) was 0.03 µg/mL (≈ 0.0428 µM), the MIC90 (Pichia norvegensis) was > 8 µg/mL and the MIC50 ([Candida] inconspicua) was 0.03 µg/mL (≈ 0.0428 µM). For the same compound, the MIC90 ([Candida] inconspicua) was > 8 µg/mL, the MIC50 (Candida metapsilosis) was 0.03 µg/mL (≈ 0.0428 µM) and the MIC90 (Candida metapsilosis) was > 8 µg/mL. For the same compound, the MIC50 (Candida orthopsilosis) was 0.03 µg/mL (≈ 0.0428 µM), the MIC90 (Candida orthopsilosis) was > 8 µg/mL and the MIC50 (Magnusiomyces capitatus) was 0.5 µg/mL (≈ 0.713 µM). For the same compound, the MIC90 (Magnusiomyces capitatus) was 0.5 µg/mL (≈ 0.713 µM), the MIC50 (Geotrichum candidum) was 0.5 µg/mL (≈ 0.713 µM) and the MIC90 (Geotrichum candidum) was 0.5 µg/mL (≈ 0.713 µM). For the same compound, the MIC50 (Trichosporon asahii) was 0.25 µg/mL (≈ 0.357 µM), the MIC90 (Trichosporon asahii) was > 8 µg/mL and the MIC50 (Rhodotorula mucilaginosa) was 2 µg/mL (≈ 2.85 µM). The MIC90 (Rhodotorula mucilaginosa) was > 8 µg/mL, the MIC50 (Trichosporon inkin) was 0.06 µg/mL (≈ 0.0856 µM) and the MIC90 (Trichosporon inkin) was 0.12 µg/mL (≈ 0.171 µM). For the same compound, the MIC50 (Trichosporon ovoides) was 0.25 µg/mL (≈ 0.357 µM), the MIC90 (Trichosporon ovoides) was > 8 µg/mL and the MIC50 (Trichosporon jirovecii) was 0.25 µg/mL (≈ 0.357 µM). For the same compound, the MIC90 (Trichosporon jirovecii) was > 8 µg/mL, the MIC50 (Ustilago) was 0.25 µg/mL (≈ 0.357 µM) and the MIC90 (Ustilago) was > 8 µg/mL. For the same compound, the MIC50 (Rhodotorula glutinis) was 0.25 µg/mL (≈ 0.357 µM), the MIC90 (Rhodotorula glutinis) was > 8 µg/mL and the MIC50 (Trichosporon) was 0.25 µg/mL (≈ 0.357 µM). For the same compound, the MIC90 (Trichosporon) was > 8 µg/mL, the MIC50 (Aspergillus fumigatus) was 0.06 µg/mL (≈ 0.0856 µM) and the MIC90 (Aspergillus fumigatus) was 0.25 µg/mL (≈ 0.357 µM). The MIC50 (Aspergillus terreus) was 0.06 µg/mL (≈ 0.0856 µM), the MIC90 (Aspergillus terreus) was 0.12 µg/mL (≈ 0.171 µM) and the MIC50 (Aspergillus flavus) was 0.12 µg/mL (≈ 0.171 µM). It also gave an MIC90 (Aspergillus flavus) of 0.25 µg/mL (≈ 0.357 µM), an MIC50 (Aspergillus nidulans) of 0.06 µg/mL (≈ 0.0856 µM) and an MIC90 (Aspergillus nidulans) of 0.25 µg/mL (≈ 0.357 µM). For the same compound, the MIC50 (Aspergillus versicolor) was 0.25 µg/mL (≈ 0.357 µM), the MIC90 (Aspergillus versicolor) was 0.5 µg/mL (≈ 0.713 µM) and the MIC50 (Aspergillus ochraceus) was 0.12 µg/mL (≈ 0.171 µM). The MIC90 (Aspergillus ochraceus) was > 8 µg/mL, the MIC50 (Aspergillus glaucus) was 0.12 µg/mL (≈ 0.171 µM) and the MIC90 (Aspergillus glaucus) was > 8 µg/mL. The MIC50 (Fusarium solani) was > 8 µg/mL, the MIC90 (Fusarium solani) was > 8 µg/mL and the MIC50 (Paecilomyces variotii) was 0.03 µg/mL (≈ 0.0428 µM). For the same compound, the MIC90 (Paecilomyces variotii) was 0.25 µg/mL (≈ 0.357 µM), the MIC50 [1] was 4 µg/mL (≈ 5.71 µM) and the MIC90 [1] was > 8 µg/mL. The MIC50 (Phialemonium curvatum) was 4 µg/mL (≈ 5.71 µM), the MIC90 (Phialemonium curvatum) was > 8 µg/mL and the MIC50 (Fusarium equiseti) was 4 µg/mL (≈ 5.71 µM). For the same compound, the MIC90 (Fusarium equiseti) was > 8 µg/mL, the MIC50 (Coprinellus domesticus) was 4 µg/mL (≈ 5.71 µM) and the MIC90 (Coprinellus domesticus) was > 8 µg/mL. For the same compound, the MIC50 (Scedosporium apiospermum) was 1 µg/mL (≈ 1.43 µM), the MIC90 (Scedosporium apiospermum) was 8 µg/mL (≈ 11.4 µM) and the MIC50 (Lomentospora prolificans) was > 8 µg/mL. For the same compound, the MIC90 (Lomentospora prolificans) was > 8 µg/mL, the MIC50 (Alternaria alternata) was 1 µg/mL (≈ 1.43 µM) and the MIC90 (Alternaria alternata) was > 8 µg/mL. For the same compound, the MIC50 [2] was 0.06 µg/mL (≈ 0.0856 µM), the MIC90 [2] was > 8 µg/mL and the MIC50 (Lecythophora hoffmannii) was 0.06 µg/mL (≈ 0.0856 µM). The MIC90 (Lecythophora hoffmannii) was > 8 µg/mL, the MIC50 (Rhizopus arrhizus) was 2 µg/mL (≈ 2.85 µM) and the MIC90 (Rhizopus arrhizus) was > 8 µg/mL. The MIC50 (Mucor) was 4 µg/mL (≈ 5.71 µM), the MIC90 (Mucor) was > 8 µg/mL and the MIC50 [3] was 4 µg/mL (≈ 5.71 µM). The MIC90 [3] was > 8 µg/mL.
